Source: ChEMBL document CHEMBL1157585, “Synthesis and characterization of novel 1,2,4-triazine derivatives with antiproliferative activity” (Bioorg Med Chem, 2010)
pKd: −log10 of the molar value. In brackets after ≈: the same amount, converted by molar mass.

Assays:
HeLa = assay: Cytotoxicity against human HeLa cells after 72 hrs by methylene blue staining; format: functional
Outline: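 HeLa cells were cultured at 37 °C in RPMI 1640 with ultraglutamine, gentamicin and 10% heat-inactivated FBS, then pre-incubated 48 h without compound. Compound dilutions went onto the subconfluent monolayers, followed by 72 h at 37 °C, humidified, 5% CO2. Cells were fixed with glutaraldehyde, stained 15 min with 0.05% methylene blue and eluted with 0.33 N HCl, with OD read at 660 nm. CC50 was taken at 50% of untreated control, with 4 parallels per concentration.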

[1] = Octanol-water partition coefficient, log P by RP-HPLC method; format: physicochemical
K562 = assay: Antiproliferative activity against human K562 cells after 72 hrs by resazurin dye reduction assay; format: functional; conditions: K562, 72 h
Outline: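 K-562 cells grown at 37 °C in RPMI 1640 with ultraglutamine, gentamicin and 10% heat-inactivated FBS. About 10,000 cells seeded per well in 0.1 mL medium. Compounds were dissolved in DMSO, diluted in DMEM and incubated with cells for 72 h at 37 °C, humidified, 5% CO2. Viable cells were read by CellTiter-Blue resazurin fluorescence. GI50 was taken where the dose-response curve crosses 50% of untreated control, with 4 parallels per concentration.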

[2] = Antiproliferative activity against HUVEC after 72 hrs by resazurin dye reduction assay; format: cell-based; conditions: human, HUVEC cells
Albumin = Albumin (Homo sapiens, UniProt P02768); assay: Binding affinity to HSA after 30 mins assessed as quenching of intrinsic HSA fluorescence emission by spectrofluorimetric assay; format: ADME
Albumin, sequence (P02768 whole entry): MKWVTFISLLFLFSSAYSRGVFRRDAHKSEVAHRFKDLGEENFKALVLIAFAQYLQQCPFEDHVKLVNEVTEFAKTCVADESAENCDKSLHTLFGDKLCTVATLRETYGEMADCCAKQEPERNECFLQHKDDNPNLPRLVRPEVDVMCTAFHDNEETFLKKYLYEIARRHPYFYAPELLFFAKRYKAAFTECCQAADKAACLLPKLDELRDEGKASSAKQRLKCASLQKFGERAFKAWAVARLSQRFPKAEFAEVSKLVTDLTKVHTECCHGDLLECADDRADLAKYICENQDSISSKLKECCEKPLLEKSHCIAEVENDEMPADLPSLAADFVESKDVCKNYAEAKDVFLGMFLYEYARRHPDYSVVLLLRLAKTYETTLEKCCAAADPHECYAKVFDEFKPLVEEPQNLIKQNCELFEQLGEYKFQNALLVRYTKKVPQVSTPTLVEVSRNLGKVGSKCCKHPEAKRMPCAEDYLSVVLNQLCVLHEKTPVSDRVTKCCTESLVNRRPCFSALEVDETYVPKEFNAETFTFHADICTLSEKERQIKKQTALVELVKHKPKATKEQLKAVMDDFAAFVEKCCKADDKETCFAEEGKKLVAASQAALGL
Outline: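 Intrinsic tryptophan fluorescence of HSA at 2 µM final in PBS pH 7.4. Compound stocks were made in DMSO and titrated at increasing concentrations, with 30 min incubation at ambient temperature. Kd came from a quadratic binding equation fitted by nonlinear least squares (Marquardt).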

Structure (SMILES)	logP [1]	GI50 (K562)	pKd (Albumin)	CC50 (HeLa)	GI50 at 72 h [2]
O=C1C(N2CCCC2)=NN(c2ccc(Cl)cc2)CN1c1ccccc1Cl	4.6	8.6 µg/mL (≈ 22.1 µM)	5.56	> 50 µg/mL	18.9 µg/mL (≈ 48.6 µM)
O=C1C(N2CCOCC2)=NN(c2ccc(Cl)cc2)CN1c1ccccc1Cl	4	> 50 µg/mL		> 50 µg/mL	45.6 µg/mL (≈ 113 µM)
Cc1ccc(NC(=O)c2ccc(CN3CCN(C)CC3)cc2)cc1Nc1nccc(-c2cccnc2)n1 [IMATINIB]		0.1 µg/mL (≈ 0.203 µM)			10.9 µg/mL (≈ 22.1 µM)
CN(C)C1=NN(c2ccc(Cl)cc2)CN(c2ccccc2Cl)C1=O	4.2	11 µg/mL (≈ 30.3 µM)	4.99	39.4 µg/mL (≈ 108 µM)	16.1 µg/mL (≈ 44.3 µM)
CN(C)C1=NN(c2ccccc2)CN(c2ccccc2Cl)C1=O	3.6	5.8 µg/mL (≈ 17.6 µM)	5.10	39.5 µg/mL (≈ 120 µM)	34.5 µg/mL (≈ 105 µM)
COc1cccc2c1C(=O)c1c(O)c3c(c(O)c1C2=O)C[C@@](O)(C(=O)CO)C[C@@H]3O[C@H]1C[C@H](N)[C@H](O)[C@H](C)O1 [DOXORUBICIN]	0.71	1 µg/mL (≈ 1.84 µM)		2 µg/mL (≈ 3.68 µM)	0.1 µg/mL (≈ 0.184 µM)

Further lines, with some results ahead:

logP [1]	GI50 (K562)	pKd (Albumin)	Structure (SMILES)	CC50 (HeLa)	GI50 at 72 h [2]
3.5	> 50 µg/mL		O=C1C(N2CCOCC2)=NN(c2ccccc2)CN1c1ccccc1Cl	> 50 µg/mL	> 50 µg/mL
4.6	42 µg/mL (≈ 114 µM)		O=C1C(N2CCCCC2)=NN(c2ccccc2)CN1c1ccccc1Cl	26 µg/mL (≈ 70.5 µM)	24.7 µg/mL (≈ 67 µM)
4	5.2 µg/mL (≈ 14.7 µM)	5.61	O=C1C(N2CCCC2)=NN(c2ccccc2)CN1c1ccccc1Cl	44.3 µg/mL (≈ 125 µM)	40.9 µg/mL (≈ 115 µM)
5	> 50 µg/mL		O=C1C(N2CCCCC2)=NN(c2ccc(Cl)cc2)CN1c1ccccc1Cl	> 50 µg/mL	> 50 µg/mL
